# Measured values as given in ChEMBL document CHEMBL4513216, “Probing the Open Global Health Chemical Diversity Library for Multistage-Active Starting Points for Next-Generation Antimalarials” (ACS Infect Dis, 2020).
# Test: Toxicity liver stage against HepG2, at 10uM
# Assay type: cell-based
# Set-up: test concentration 10 uM, cell line HepG2-A16-CD81EGFP
# Settings: human, HepG2-A16-CD81EGFP cells; read-out: INHIBITION
# How it was run: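 Uninfected HepG2-A16-CD81EGFP cells, 3 × 10^3 per well, 1536-well, plated on prespotted compound at 10 μM final, parasite-free screening media added to match infected plates; puromycin 10 μM positive, DMSO 0.5% negative; run in parallel with 48 h PbLuc assay at 37 °C, 5% CO2; viability by CellTiter-Glo luminescence, normalized to controls.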
row,SMILES,cytotoxicity at 10 µM
1,O=c1cc(CSc2nnc[nH]2)nc2sc3c(n12)CCCC3,-6.04%
2,CC(C)CCn1nc2ccc(S(=O)(=O)N3CCOCC3)cn2c1=O,-2.13%
3,CCOCC(=O)NCCCn1ccnc1-c1ccccc1,-1.11%
4,O=C(O)CC(CC(=O)NCCc1ccsc1)c1cccs1 (stereo unspecified),-10.9%
5,Cc1oncc1C(=O)N1CC[C@H]2[C@H](CO[C@@H]2CNS(C)(=O)=O)C1,0.0508%
6,CC(C)Cc1nc(OCC(N)=O)c(C#N)c2c1CCC2,75.7%
7,COC(=O)CC(c1cnn(C)c1)c1oc(C)cc(=O)c1O (stereo unspecified),21.9%
8,O=C(CSc1nc2c(cnn2CCO)c(=O)[nH]1)N1CCCCCC1,-15.4%
9,CNC(=O)CS(=O)(=O)C1CCN(S(=O)(=O)C2CC2)CC1,-16.7%
10,NC(=O)c1ccc2c(c1)nc1n2CCN(Cc2ccccc2)C1,-8.8%
11,CCOCC(=O)N1C[C@@H]2COC[C@H](c3nc(C)no3)[C@@H]2C1,-11.1%
12,CCn1nc(C)c2nc(C(C)C)nc(NC)c21,7.19%
13,COCCNC(=O)c1cc(C(C)C)nc(N2CCCC2)n1,5.03%
14,CC(C)C(=O)NCCCn1ncc2c(Cl)cccc21,-21.6%
15,CC(C)N1CCCC1c1csc(N)n1 (stereo unspecified),2.33%
16,Cc1ccc(CN2CCOC(c3cnccn3)C2)s1 (stereo unspecified),-2.81%
17,CCc1ccccc1CNC(=O)CCc1cnn(C)c1,-3.09%
18,O=C1CC(C(=O)Nc2nnc(-c3ccoc3)[nH]2)c2ccccc2N1 (stereo unspecified),0.841%
19,Cc1noc(C2CCN(C(=O)c3cc(Cl)c(Cl)n3C)CC2)n1,10.7%
20,CC(C)c1noc(CNc2ccccc2CC(=O)N(C)C)n1,-10.6%
21,CC(NC(=O)CCN1CCOC1=O)(c1ccccc1)c1ccccc1,-10%
22,CC(O)CN(C)c1cc(C(F)(F)F)nc(-c2cccnc2)n1 (stereo unspecified),-6.68%
23,COc1ncnc(N)c1CNCCc1ccc(-n2cccn2)cc1,-13.3%

row,SMILES,cytotoxicity at 10 µM
1,CC(C)C(C)N(C)C(=O)COc1ccccc1C#N (stereo unspecified),-3.28%
2,CC(C)(C)c1nccc(N2CCCCC2CNS(C)(=O)=O)n1 (stereo unspecified),-2.84%
3,COc1cc(CNC(=O)Nc2nnc(C3CC3)s2)ccc1O,31.3%
4,Cn1cnnc1CNC(=O)Nc1ccc(OC2CCC2)c(F)c1,1.03%
5,CCCN(C)C(=O)c1cc(S(=O)(=O)NCC)ccc1C,-0.403%
6,CS(=O)(=O)Nc1ccc(CNC(=O)CN2CCc3ccccc32)cc1,7.1%
7,CC(CN1CCCC1=O)NC(=O)c1ccc(-c2ccco2)[nH]c1=O (stereo unspecified),-5.04%
8,Cc1cnn(CCNCC(O)c2cccc(Br)c2)c1 (stereo unspecified),1.66%
9,Cc1cccc(N2CCN(C(=O)CN3CCC(C(N)=O)CC3)CC2)c1,4.52%
10,Cc1nccn1-c1cc(CNC(=O)N2CCSCC2)ccn1,-0.613%
11,COCCn1cc(NC(=O)C(C)CCc2ccccc2F)ccc1=O (stereo unspecified),-3.73%
12,c1coc(-c2nnc(CN(Cc3cccs3)CC3CCCO3)o2)c1 (stereo unspecified),5.79%
13,Cn1cc(C(=O)Nc2ccnc(Oc3ccccc3)c2)ccc1=O,-4.5%
14,CCC(NC(=O)c1ccc2[nH]ccc2c1)C(=O)N1CCOCC1 (stereo unspecified),5.84%
15,Cc1cc(CNC2(c3ccc(Cl)cc3)CC2)no1,1.5%
16,CCCC(=O)N1CCCCC1C(=O)Nc1ccc(-c2nnc[nH]2)cc1 (stereo unspecified),7.65%
17,CCN(CC)c1ccc(C(=O)NCc2cccnc2-n2cncn2)cn1,11.7%
18,COc1ccc(NC(=O)C2CCOC2)c(N2CCN(C(C)=O)CC2)n1 (stereo unspecified),-12.2%
19,CC(O)CN1CCN(C(=O)c2cnn(-c3ccc(Cl)cc3)c2)CC1 (stereo unspecified),-10.3%
20,Cn1cc(S(=O)(=O)N2CCCC2CC(=O)c2cccs2)cn1 (stereo unspecified),-8.08%
21,COCCN(Cc1ccc(F)cc1Cl)C(=O)c1ccc(=O)[nH]n1,0.469%
22,CC(C)c1noc(CN(Cc2ccccc2F)C2CC2)n1,-7.96%
23,CC(O)CN1CCN(C(=O)c2cc3ccccc3[nH]c2=O)CC1 (stereo unspecified),0.407%

row,SMILES,cytotoxicity at 10 µM
1,Cc1cccc(CN2CC[C@@H]3O[C@@H](C(=O)N4CCN(C)CC4)C[C@@H]32)c1,8.01%
2,O=C(c1ccnnc1)N1CCC2(CC1)CCN(C(=O)c1cccnc1)C2,-97.8%
3,CSCc1noc(CNC(=O)C2CCN(C(=O)C3CCC3)CC2)n1,6.35%
4,COc1ccc(Cc2nc3c([nH]2)CC(C)(C)CNC3=O)c(OC)c1,-1.02%
5,O=C(c1cnn[nH]1)N(CCCO)Cc1cccnc1,-2.48%
6,Cc1ccccc1CC(=O)N1CCCn2cncc2C1,-1.1%
7,O=C(CN1CCOC1=O)N1CC[C@@H](c2ccc3ccccc3c2)[C@H](O)C1,0.562%
8,COc1cccc(OCC2CCCN(C(=O)CCCn3cccn3)C2)c1 (stereo unspecified),8.12%
9,CC(C)c1cc(CN2CCN(c3cccnc3)CC2)n(C)n1,-0.0184%
10,CC(=O)c1cccc(C(=O)N2C[C@@H](CN3CCCCCC3)[C@@H](CO)C2)c1,3.32%
11,CCN(CC)C(=O)[C@@H]1C[C@H](n2cc(-c3cccc(OC)c3)nn2)CN1,12.4%
12,Cc1nc[nH]c1CN1CCOC(CCNC(=O)c2ccsc2)C1 (stereo unspecified),-13.1%
13,C1CCC(c2nnc3sc(C4CCOC4)nn23)C1 (stereo unspecified),-2.16%
14,Cc1[nH]c2ccc(CNc3cc(C(N)=O)ccn3)cc2c1C,-4.73%
15,O=C(O)C1c2nc[nH]c2CCN1Cc1ccc(-c2ccccc2)s1 (stereo unspecified),-9.35%
16,COc1ccc(CCN(C)C(C(=O)O)c2ccc(F)c(C)c2)cc1OC (stereo unspecified),2.93%
17,Cc1[nH]c2c(C)ccc(C)c2c1CC(=O)NCc1csc(N(C)C)n1,-6.65%
18,CCOc1ccc(C(=O)N2Cc3cnc(CC(C)C)nc3C2)o1,7.18%
19,CCC(C)CN1CCC(n2cc(C3CCCC3)nn2)CC1 (stereo unspecified),-2.13%
20,CCc1noc(CN(CC)C(=O)CC2C(=O)NCCN2CC=C(C)C)n1 (stereo unspecified),2.24%
21,CSCc1noc(CNC2CCCC(C)(C)C2)n1 (stereo unspecified),-0.268%
22,Cc1cnc(N2CCCC(O)C2)nc1-c1ccnn1C (stereo unspecified),-0.271%
23,Cc1cccc2cc(CN3CCC(O)(CN4CCCC4)CC3)c(=O)[nH]c12,-14.9%

row,SMILES,cytotoxicity at 10 µM
1,Cc1ccc(CCNC(=O)CC2COCCN2S(=O)(=O)N(C)C)s1 (stereo unspecified),1.69%
2,CC(c1ccco1)N(C)Cc1cc2cc3c(cc2[nH]c1=O)OCO3 (stereo unspecified),2.59%
3,Nc1nc2c(c(=O)[nH]1)CCN(C(=O)c1cccc3nccnc13)C2,-11.4%
4,CC(C)CN1CCc2[nH]cnc2C12CCN(C(=O)c1cccnc1)CC2,23.4%
5,CC(=O)N1C[C@@H](c2ccsc2)[C@@H]2CN(Cc3ccccc3)CC[C@@H]21,6.76%
6,CC1CN(Cc2cccnc2)CCN1c1ccc2nncn2n1 (stereo unspecified),-11.1%
7,Cc1nn(C)c(C)c1CCC(=O)N1CCCC(n2cccn2)C1 (stereo unspecified),-6.69%
8,CCc1cnc(CN(C(C)=O)C2CCN(CCc3ccccc3)C2)o1 (stereo unspecified),-8.17%
9,Cc1nnc2n1CCN(C(=O)CN(C)Cc1ccccc1)C2,-4.56%
10,CC(C)c1noc(CN2CCN(C(=O)c3ccc(F)cc3)CC2)n1,-9.73%
11,c1ccc(-c2noc(CCCN3CCCC3Cn3cncn3)n2)cc1 (stereo unspecified),-2.06%
12,Cn1ccnc1CN1CCN(CC(=O)NCc2cccs2)CC1,-8.25%
13,COc1c(CNCc2ccc(Cn3ccnc3)cc2)c(C)nn1C,-25.1%
14,CC(Cn1ccnc1)NC(=O)NCCc1cccnc1 (stereo unspecified),-12.1%
15,Cc1cccc(NC2CCN(C(=O)Nc3ccncc3)CC2)n1,-17.1%
16,COc1ccc2cc(C(=O)N3CCCC3Cn3cc(C)cn3)[nH]c2c1 (stereo unspecified),-0.743%
17,CN(Cc1cnn(C)c1)C(=O)C1CCCN1Cc1ccccn1 (stereo unspecified),-25.8%
18,Cc1cnn(C2CCCN(C(=O)c3ccc(Cn4ccnc4)cc3)C2)c1 (stereo unspecified),2.54%
19,Cc1cc(C(=O)N2CCCC(n3cncn3)C2)nn1C (stereo unspecified),-0.776%
20,COc1ccccc1CCNC(=O)N1CCC(n2cncn2)CC1,0.428%
21,CC(C)c1nc2n(n1)CC(NCc1nc(C3CC3)no1)CC2 (stereo unspecified),-7.59%
22,COc1cccc(C(=O)N2CCCC(CNS(C)(=O)=O)C2)c1 (stereo unspecified),-17.9%
23,Cc1nnc2n1CCN(C(=O)c1cc(C)n(-c3ccccn3)c1C)C2,0.765%

row,SMILES,cytotoxicity at 10 µM
1,COc1cc(C(=O)N(Cc2cnn(C)c2)C(C)C)ccc1OCC(N)=O,-5.45%
2,O=C(CN1CCOC(Cn2cccn2)C1)NCCc1ccc(F)cc1 (stereo unspecified),-15.6%
3,O=C(C1CCS(=O)(=O)C1)N1CCN(c2cnccn2)CC1 (stereo unspecified),-6.66%
4,Cc1cc(C)n2cc(CN3CCCC3Cn3nc(C)nc3C)nc2n1 (stereo unspecified),4.91%
5,Cc1cnn(C2CCCN(C(=O)c3ccnc(N(C)C)c3)C2)c1 (stereo unspecified),5.15%
6,CCOC1CCN(C(=O)c2cnn(-c3ccccc3Cl)c2)CC1,-9.78%
7,COc1cc(C)nc(N2CCN(C(=O)c3ccccc3C)CC2)n1,-2.18%
8,CCc1nc(C2CCCN2CCn2cncn2)no1 (stereo unspecified),-8.13%
9,CCOc1ccc(Br)cc1C1CCCN1 (stereo unspecified),5.01%
10,O=C(c1cccnc1)N1CCC2(CC1)CCN(c1ccsc1)C2=O,6.84%
11,CC(C)CN1CCO[C@H]2CCN(c3cnccn3)CC[C@@H]21,2.31%
12,O=C(c1cccnc1)N1CCC2(CC1)COCCN(c1ncccn1)C2,2.66%
13,COCC1CC2(CCN(c3ccc(C)nn3)CC2)CN1C(C)C (stereo unspecified),-112%
14,CCCN1CCC(c2nc3ccc(-c4ccncc4)cn3n2)CC1,-117%
15,Cn1ccnc1CN1CCC2(CC1)CCN(c1ccccc1)C2=O,-9.06%
16,c1csc(CN2CCO[C@H]3[C@H](OCCN4CCCC4)CC[C@@H]32)n1,-7.32%
17,Cc1cccc(CO[C@@H]2CC[C@H]3[C@H]2OCCN3Cc2ccsc2)n1,-16.3%
18,O=c1cc(Cn2cncn2)nc2n1CCCN(CCN1CCCC1)C2,2.78%
19,NC1CCC(n2cc(C(=O)N[C@H]3CCCc4ccccc43)nn2)CC1 (stereo partly specified),-5.71%
